From ChEMBL document CHEMBL4513216, “Probing the Open Global Health Chemical Diversity Library for Multistage-Active Starting Points for Next-Generation Antimalarials” (ACS Infect Dis, 2020)

Assay: Toxicity liver stage against HepG2, at 10uM
Type: cell-based
Set-up: test concentration 10 uM, cell line HepG2-A16-CD81EGFP
Settings: human, HepG2-A16-CD81EGFP cells; read-out: INHIBITION
Outline: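 Uninfected HepG2-A16-CD81EGFP cells, 3 × 10^3 per well, 1536-well, plated on prespotted compound at 10 μM final, parasite-free screening media added to match infected plates; puromycin 10 μM positive, DMSO 0.5% negative; run in parallel with 48 h PbLuc assay at 37 °C, 5% CO2; viability by CellTiter-Glo luminescence, normalized to controls.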

SMILES | cytotoxicity at 10 µM
CN1CC=C(c2noc(CCC(=O)N3CCc4ccccc4C3)n2)CC1 | 6.97%
CC(C)n1ccc2c(NC(=O)c3n[nH]c4c3CCC4)cccc21 | 7.64%
COc1ccc(CC(C)(O)CNC(=O)Cc2ccc(F)cc2)cc1 (stereo not given) | 3.91%
O=C(Nc1cnc(N2CCOCC2)nc1)c1ccc(C(F)(F)F)cc1 | 9.94%
Cc1ccc(S(=O)(=O)N2CCC(Oc3ccccn3)CC2)c(C)c1 | 26.3%
CCN(C)C(=O)c1cnc(-c2noc3cc(N4CCCCC4)ccc23)s1 | 48.6%
CCOCC1c2c(ncn2C(C)C)CCN1C(=O)C1CC1 (stereo not given) | 10.5%
Cc1ccc(C(=O)N2C[C@@H]3CN(c4ncccn4)C[C@@H]3C2)cn1 | 6.86%
Cc1c(C)n(Cc2ccncc2)c2nc3c(c(N)c12)CCCCCC3 | 9.18%
COc1ccc(NC2CCc3c2[nH]c(=O)n(C2CCCCC2)c3=O)cc1 (stereo not given) | 2%
CCn1cc(CNC(=O)c2nn(CC)cc2Br)cn1 | 47.1%
CCCc1nc(N2CCCCCC2)c2c(n1)c(C)nn2CC | 39.4%
c1cnc(N2CCC(c3csc(Nc4cnccn4)n3)CC2)nc1 | 34%
Cc1nn(C)cc1C1=NS(=O)(=O)N(C)C(C(=O)Nc2ccc(Cl)cc2)=C1 | 7.9%
Fc1cccc(Nc2nc(N3CCCC3)nc3c2CNCC3)c1 | -18%
NCC(=O)N1CCC(c2cccc(Oc3ccccc3)n2)CC1 | 9.43%
CSc1ccc(CN2C[C@@H]3CC[C@@](O)(c4ccc(C)cn4)[C@@H]3C2)cc1 | -15.7%
Nc1cc(CCC2CN(Cc3ccc4cc[nH]c4c3)CCO2)ccn1 (stereo not given) | -10.6%
Cc1ccc(S(=O)(=O)N2C[C@H]3C[C@H](NC(=O)c4ccnn4C)[C@H]3C2)cc1 | 85.2%
CC(C)C1=NOC2(CCN(Cc3c[nH]c4ccccc34)CC2)C1 | 3.46%
CC(C)CSCCN1CCCN(S(C)(=O)=O)CC1 | -8.17%
CCN(CC)c1ncc(Cl)c(C(=O)NC2CCc3nccn3C2)n1 (stereo not given) | -49.5%

SMILES | cytotoxicity at 10 µM
NS(=O)(=O)c1ccc(NCc2ccccc2)cc1C(F)(F)F | 3.85%
Fc1ccc(CNCc2cc(Br)c3c(c2)OCO3)cc1 | 0.658%
COc1ccc(CNCCC(=O)N2CCc3sccc3C2)cc1O | 4.48%
CN(Cc1ccccc1F)Cc1cc2c(cc1Br)OCCO2 | -139%
CCc1cnc(COc2ccc(OC3CCCCNC3=O)cc2)o1 (stereo not given) | 0.318%
CC(C)(C)n1ncc(NCCc2ccccc2C(F)(F)F)c(Cl)c1=O | 57%
CC(C)c1nnc(NC(=O)Cc2csc(-c3nnc[nH]3)n2)s1 | -47.2%
CNC(=O)CCOC(=O)c1cccc(-n2cccn2)c1 | -39.6%
CCc1nc(CN2CCN(C(=O)c3cc(C)nn3C)CC2)cs1 | 3.83%
COc1ccnc(N2CCCN(c3nc(C4CC4)ns3)CC2)n1 | 0.142%
O=C(NC1CCC(N2C(=O)CCC2=O)CC1)c1c[nH]c2ccccc12 (stereo not given) | -2.06%
Cc1ncc(C(=O)NCCNc2ncnc3sccc23)s1 | 27.6%
CCCC(=O)N(C)c1cccc2ncccc12 | 3.94%
O=S(=O)(c1ccc(Cl)cc1)N1CCN(CCCn2ccnc2)CC1 | -6.18%
Cc1cccc(OCC(O)CN2CCN(c3nccs3)CC2)c1 (stereo not given) | 16.5%
Cc1cnn(CC2CN(CCCS(=O)(=O)N(C)C)CCO2)c1 (stereo not given) | -2.71%
Cc1[nH]ncc1CCCNC(=O)Nc1ccc(F)cc1 | 3.91%
CCSc1cc(C(=O)NCc2ccc(C(=O)NC)cc2)ccn1 | 32.6%
O=c1[nH]ncc(NCCOc2ccc3c(c2)CCC3)c1Cl | 34.5%
Clc1cc(CN2CCCC(Cn3cncn3)C2)c2ncccc2c1 (stereo not given) | 6.64%
Cc1ccc(-c2n[nH]cc2CNCCn2cccn2)o1 | -11.2%
Fc1ccc(-c2n[nH]cc2CNCCn2cccn2)cc1 | 8.1%

SMILES | cytotoxicity at 10 µM
Cc1nc(C)n(CC2CCCN2CC(=O)NCCC2=CCCCC2)n1 (stereo not given) | -0.527%
O=C(c1cc(F)cc2[nH]cnc12)N1CCCCC1Cn1cccn1 (stereo not given) | 16.5%
O=S(=O)(N1CCOCC1)N1CCc2sccc2C1 | -92.3%
CCNC(=O)N1CCC(NC(=O)NCCc2cccc(C)c2)C1 (stereo not given) | -42.2%
CCCNC(=O)c1cccc(CNCc2csc(C(C)(C)C)n2)c1 | 12.3%
c1ccc(N2CCCC2)c(NCc2ccncc2)c1 | -0.289%
CCN1CCN(c2ccc(C(=O)NCCOC)cc2F)CC1 | 1.12%
COCC(O)CNc1ccc(C#N)cc1C(F)(F)F (stereo not given) | 13.3%
CN1CCN(C2CCN(c3cnc4ccccc4n3)CC2)C1=O | 27.4%
Cc1nnc2n1CCN(CC(O)CN1CCC(C)CC1)C2 (stereo not given) | 2.78%
O=C1C(N2CC[C@@H](O)C2)CCCN1Cc1cccc(C(F)(F)F)c1 (stereo not given in full) | 1.22%
CCc1ccc(CNC(=O)c2ccc(N3CCOC3=O)cc2)s1 | 22.5%
Cc1ccc(OCC(O)CN(C)CC(=O)Nc2cc(C)on2)c(C)c1 (stereo not given) | -17.3%
O=C(NCc1nnc2n1CCC2)N1CCC2(CCCCC2)CC1 | 11%
CN(Cc1ccc(N2CCCCC2)cc1)Cc1noc(C(C)(C)C)n1 | 12.5%
COCC(=O)N1CCC2(CC1)CN(CC1CC1)c1ccc(F)cc12 | -103%
Cc1nc(-c2ccccc2)nc2c1CCN(Cc1nccn1C)CC2 | -118%
CC(=O)NCC(=O)N1CCN(Cc2ccncc2)c2ncccc2C1 | -90.3%
Cc1cccc(CN2CC[C@H]3C[C@@H](C)O[C@@H]3C2)n1 | -65.5%
COc1cc(N2CC[C@H](O)[C@@H]2Cc2ccccc2)ncn1 | -75%
CC(C)Nc1ncnc2c1CCN(C(=O)N1CCOCC1)CC2 | -74%
O=C(c1cccs1)N1C[C@H]2CCC[C@@]2(COCC2CCOCC2)C1 | -68.9%

SMILES | cytotoxicity at 10 µM
CC[C@@H](C)[C@@H](N)C(=O)Nc1cccc(-c2cnc(N(C)C)nc2)c1 | -4.78%
Cc1ccccc1N1CCCN(C(=O)CCCn2ccnc2C)CC1 | -3.3%
COc1ccc(C(=O)C2CCCN(Cc3cccc(F)c3)C2)c(OC)c1 (stereo not given) | 6.4%
COc1ccc2c(c1)OCC(Cc1ccc(N)nc1C)C2 (stereo not given) | 21.8%
COC(=O)N1CCC2(CC1)N=C(CCC(C)C)NC2=O | -2.77%
N[C@@H]1c2ccccc2C2(CCN(c3ccc(C(F)(F)F)cn3)CC2)[C@H]1O | -5.78%
CC(C)c1noc(CN(Cc2cccnc2)C2CN3CCC2CC3)n1 (stereo not given) | 17.2%
FC(F)(F)c1ccccc1CCC1CCCN(Cc2cscn2)C1 (stereo not given) | 2.28%
COCc1noc(-c2ccc(N3CCC[C@H]3CO)nc2)n1 | -8.26%
COc1ccnc(CNc2nc(C)nc3ccsc23)c1 | 40.5%
C[C@@H](O)[C@H](NC(=O)c1csc2nc(-c3ccccc3F)cn12)C(N)=O | 2.37%
Nc1nc(NCCO)cc(N2CCc3c([nH]c4ccccc34)C2)n1 | 11.9%
Cc1noc(-c2ccc(N3CCC(C(=O)N4CCCC4)CC3)nc2)n1 | 6.5%
COc1ccnc(CN2CCCC(CCc3ccccc3)C2)c1OC (stereo not given) | 0.979%
O=C(c1n[nH]cc1Cl)N1CCOC(Cc2cccc(C(F)(F)F)c2)C1 (stereo not given) | 4.19%
CN(Cc1ccn[nH]1)Cc1c[nH]nc1-c1ccc(F)cc1 | -6.41%
Cc1cnc(C)c(N2CCC(c3nnc(CN(C)C)n3C3CC3)CC2)n1 | -0.918%
O=C(NCc1cnn2cccnc12)c1cccc(CC2CCNCC2)c1 | -44.5%
COCCN1CC2(CCCN(c3ncc(Cl)cc3F)C2)CCC1=O (stereo not given) | 21.8%
O=c1cc(N2CCNCC2)cnn1Cc1noc(C2CCCC2)n1 | -53.5%
Cn1ncc(NC(=O)Cn2cc(-c3ccc(F)cn3)cn2)n1 | 7.16%
Cc1cc(N(C)Cc2cc(C(C)(C)C)n[nH]2)nc(-c2cccnc2)n1 | 19.9%

SMILES | cytotoxicity at 10 µM
Cc1nonc1CN(C)c1nc(-c2ccco2)nc2c1CCN(C)CC2 | -0.274%
O=C(CCn1cc(Cl)cn1)N1CCC2(CC1)[C@H](O)C[C@@H]2OCCO | 19.6%
CCN(CC)C(CNCc1ccc(O)cc1)c1ccco1 (stereo not given) | 1.29%
Cc1ccc(CN2CCN(c3nc4c(s3)c(C)nn4C)C(C)C2=O)cc1 (stereo not given) | 76.5%
COCCCNC(=O)Cc1nc(-c2ccncc2)n[nH]1 | -9.72%
CCC(C)c1ccc(NC(=O)C2CCN(C(=O)N(C)C)CC2)cc1 (stereo not given) | -7.29%
Cc1cnc(C)c(N2CCN(CCCc3ccncc3)CC2)n1 | -15.4%
COc1cccc2c1OCC(NCCc1cnn(-c3ccccc3)c1)C2 (stereo not given) | -0.6%
O=C1CC2(CCN(CCCF)CC2)CN1Cc1cc(F)cc(F)c1 | 16.3%
Cn1ncc2c(NCCOc3ccc(F)cc3)nc(C3CCCC3)nc21 | 6.1%
CCc1cccc(N2CCC(NC(=O)c3cc[nH]n3)CC2)c1 | 3.08%
c1ccc(OCCNC2=NCCCN2)cc1 | -2.34%
CN(C)c1ccc(CNC2=NCCCN2)cc1 | -39.9%
c1cc2nccc(CC3CCCN(Cc4c[nH]cn4)CC3)c2cn1 (stereo not given) | -5.11%
Cc1cccc(CN2CCc3c(COCC(=O)N(C)C)nn(C)c3C2)n1 | -120%
Cc1ccc(N2CC[C@H]3CN(C(=O)c4ccn(C)n4)C[C@H]3C2)nn1 | -102%
Cn1ccnc1NC[C@@H]1CCC[C@@H]2CN(CC3CC3)C[C@@H]21 | 16%
c1ccc(N2CCOC3(CCCN(c4ncccn4)C3)C2)nc1 (stereo not given) | -103%
O=C(c1ccsc1)N1C[C@@H]2CCN(c3cccnc3)C[C@@H]2C1 | -69.3%
O=S1(=O)c2ccccc2C2(CCN(Cc3cccnc3)C2)N1CC1CC1 (stereo not given) | -68.7%
O=C(c1ccco1)N1CCC2(CCCN(c3ncccn3)C2)C1 (stereo not given) | -105%
O=C1CCCC2=Nc3nonc3NC(c3cc(Cl)ccc3F)C12 (stereo not given) | 35.5%
